Experimental findings from PubChem BioAssay are described below.

As usually defined, the viability is a read-out of living cells in per cent, often relative to untreated cells. As usually defined, the inhibition is the drop in the measured response relative to a control, in per cent.

A short description of assay [1]: SK-BR-3 cell growth inhibitors, pilot screen, 24 h, human (AID 572;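 active = viability at or below 10% of carrier control in both of two separate runs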;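 also: compound exposure lasted between 18 and 24 h rather than exactly 24 h; 100% = carrier-treated control wells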). The settings on record: SK-BR-3 viability, CellTiter-Glo luminescence, at 10 µM, stronger effect = lower value.
A short description of assay [2]: HUVEC growth inhibition – cell-based, human, primary screen (AID 575;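 active = viability at or below 30% in both replicate assays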;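 also: 100% = median of untreated cell wells with 0.1% DMSO on each plate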). Particulars: HUVEC proliferation, CellTiter-Glo luminescence, 72 h; at 10 µM; stronger effect = lower value. The method in brief:
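Test system – primary HUVEC, no more than 12 passages · Dosing – one dose, 10 µM final, 0.1% DMSO · Times – 72 h treatment at 37 °C · Measured by – ATP-based CellTiter-Glo luminescent read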

A short description of assay [3]: growth inhibitors of H69AR lung tumor, primary screen, human, duplicate replicates (AID 580;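 active = viability at or under a set limit in both replicates, limit being median viability minus 3 SD, cut at about 48% in these data, passing the limit was not always enough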;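 also: 100% = mean luminescence of untreated wells and 0% = no signal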). Particulars: H69AR lung tumor cells viability, ATP luminescence, 72 h; at 10 µM; stronger effect = lower value.
Assay [4] is described as follows: reversal of MRP1-mediated doxorubicin resistance, pilot screen, H69AR cells, doxorubicin co-treatment (AID 601). The settings on record: CellTiter-Glo, 72 h, at 10 µM; for differential viability (reversal): stronger effect = higher value. In general terms: Cellular ATP, detected with luciferase, serves as a proxy for viable cell number.
A short description of assay [5]: 384-well plate pilot, post-Golgi transport modulator project, inhibition of yeast transport mutant growth (AID 636; in the data active = inhibition above about 31%). The settings on record: absorbance 615 nm, about 18 h, stronger effect = higher value.
Assay [6] is described as follows: growth suppression of yeast trafficking mutant, preliminary HTS, modulators of trafficking downstream of Golgi apparatus project, 1536-format plate, OD 615 nm (AID 637; in the data active = inhibition above about 30%). Particulars: yeast transport mutant growth, absorbance 615 nm, 18 h; stronger effect = higher value.
Setting [7] is: H69AR cells + 2 uM doxorubicin, measured here: viability with 2 uM doxorubicin, stronger effect = lower value.
[8] abbreviates: H69AR cells, compound alone cytotoxicity.

Activity calls are given as the source filed them.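 The calls were made as follows, unless noted: active = viability loss from added drug above about 55%, and viability with drug at most 40%, in both replicates (limit read from the data, passing the limit was not always enough); inconclusive = both conditions met in only one replicate; inactive = neither replicate meets both conditions.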

`CCOc1cc(C2Nc3ccccc3C(=O)N2c2ccccc2OC)ccc1O` (stereo not drawn): the viability in assay [1] was 98% (inactive); in assay [2] it was 105% (inactive); in assay [3], 95% (inactive); in assay [4] (setting [7]), 94.9%; in assay [4] (setting [8]), 95%. The differential viability (reversal) in assay [4] (H69AR cells + 2 uM doxorubicin) is 0.125% (inactive). In addition, the inhibition is -4.59% (inactive) in assay [5] and 28.4% (inactive) in assay [6].
Turning to `O=C(c1cccs1)N(Cc1ccco1)Cc1cc2ccccc2[nH]c1=O`, the viability in assay [1] is 86% (inactive); in assay [2], 110% (inactive); in assay [3], 82.2% (inactive); in assay [4] (setting [7]), 88.7%; in assay [4] (setting [8]) it was 82.2%. The differential viability (reversal) in assay [4] (H69AR cells + 2 uM doxorubicin) is -6.47% (inactive). Besides, the inhibition in assay [5] was 4.19% (inactive); in assay [6] it was -4.91% (inactive).
For `COc1ccc(CCN(C)CCCC(C#N)(c2cc(OC)c(OC)c(OC)c2)C(C)C)cc1OC` (stereo not drawn), the viability in assay [1] was 85% (inactive); in assay [2] it was 64.6% (inactive); in assay [3] it was 95.6% (inactive); in assay [4] (setting [7]) it was 101%; in assay [4] (setting [8]), 95.6%. Besides, the differential viability (reversal) in assay [4] (H69AR cells + 2 uM doxorubicin) was -5.51% (inactive). The inhibition in assay [5] is 5.71% (inactive); in assay [6], -1.17% (inactive).
As for `CN(C)c1nc(Oc2ccc(N)cc2)nc(N(C)C)n1`, the viability in assay [1] is 97% (inactive); in assay [2] it was 86.2% (inactive); in assay [3], 90.1% (inactive); in assay [4] (setting [7]) it was 96.6%; in assay [4] (setting [8]) it was 90.1%. For the same compound, the differential viability (reversal) in assay [4] (H69AR cells + 2 uM doxorubicin) was -6.47% (inactive). In addition, the inhibition in assay [5] was -7.73% (inactive); in assay [6], -2% (inactive).
As for `COc1cccc(N2C(=O)N(c3ccccc3Cl)C3CS(=O)(=O)CC32)c1` (stereo not drawn), the viability in assay [1] was 93% (inactive); in assay [2], 106% (inactive); in assay [3], 98% (inactive); in assay [4] (setting [7]), 88.7%; in assay [4] (setting [8]) it was 98%. The differential viability (reversal) in assay [4] (H69AR cells + 2 uM doxorubicin) was 9.28% (inactive). The inhibition in assay [5] is -6.71% (inactive); in assay [6], 3.45% (inactive).
Take `c1ccc(Cc2nn3c(Cn4cnc5ccccc54)nnc3s2)cc1`: the viability was 128% (inactive) in assay [1]; 78.9% (inactive) in assay [2]; 85.8% (inactive) in assay [3]; 82.3% in assay [4] (setting [7]); 85.8% in assay [4] (setting [8]). Besides, in assay [4] (H69AR cells + 2 uM doxorubicin), the differential viability (reversal) was 3.46% (inactive). Further, the figures for the inhibition in assay [5] and in assay [6] were -5.34% (inactive) and -0.65% (inactive), respectively.
In the case of `O=c1c2ccccc2c(/C=N/n2cnnc2)c(O)n1-c1ccccc1`, the viability was 84% (inactive) in assay [1]; 103% (inactive) in assay [2]; 100% (inactive) in assay [3]; 83.9% in assay [4] (setting [7]); 100% in assay [4] (setting [8]). Further, the differential viability (reversal) in assay [4] (H69AR cells + 2 uM doxorubicin) is 16.3% (inactive). Further, the inhibition is -7.7% (inactive) in assay [5] and -3.09% (inactive) in assay [6].
As to `O=C(NCc1ccco1)c1ccccc1Nc1ccc(F)cc1`, the viability was 80% (inactive) in assay [1]; 97.1% (inactive) in assay [2]; 79.2% (inactive) in assay [3]; 73.6% in assay [4] (setting [7]); 79.2% in assay [4] (setting [8]). Also, the differential viability (reversal) in assay [4] (H69AR cells + 2 uM doxorubicin) is 5.57% (inactive). Moreover, the inhibition in assay [5] was -7.03% (inactive); in assay [6], -7.09% (inactive).
On to `O=C(CN1C(=O)COc2ccccc21)N(Cc1cccnc1)Cc1ccccc1F`, for which the viability in assay [1] was 78% (inactive); in assay [2] it was 96.6% (inactive); in assay [3], 83.5% (inactive); in assay [4] (setting [7]) it was 74.9%; in assay [4] (setting [8]), 83.5%. The differential viability (reversal) in assay [4] (H69AR cells + 2 uM doxorubicin) was 8.57% (inactive). The inhibition in assay [5] was -2.97% (inactive); in assay [6], 0.55% (inactive).
For the compound `CN1CCN(c2nc3c(c(=O)n(C)c(=O)n3C)n2Cc2cccc3ccccc23)CC1`, the viability is 129% (inactive) in assay [1]; 77.5% (inactive) in assay [2]; 84% (inactive) in assay [3]; 57.4% in assay [4] (setting [7]); 84% in assay [4] (setting [8]). The differential viability (reversal) in assay [4] (H69AR cells + 2 uM doxorubicin) was 26.6% (inactive). In addition, the inhibition in assay [5] was 0% (inactive); in assay [6], 0.16% (inactive).
On to `CCN1C(=O)C(C(=O)Nc2ccc(OC)cc2)C2CC1(C)Oc1ccccc12` (stereo not drawn), for which the viability is 80% (inactive) in assay [1]; 110% (inactive) in assay [2]; 86.4% (inactive) in assay [3]; 96.4% in assay [4] (setting [7]); 86.4% in assay [4] (setting [8]). Also, the differential viability (reversal) in assay [4] (H69AR cells + 2 uM doxorubicin) is -10% (inactive). The inhibition in assay [5] is -8.51% (inactive); in assay [6], -1.64% (inactive).
